Reference: ChEMBL document CHEMBL5661970 (Cancer Res, 2006)
The source made the active and inactive calls. The rule behind the calls is not given here.

Tests used:
[1] = Apparent oral clearance in F344/N JcL-rnu athymic rat at 0.2 mg/kg, po measured upto 72 hrs by HPLC-MS/MS analysis; assay type: ADME, organism-based; settings: in vivo
Procedure, shortened: (§1)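 Female F344/N JcL-rnu rats, four per group, single p.o. dose suspended in 0.5% methyl cellulose. Tail-vein blood sampled at set times to 72 h. Serum spiked with internal standard, deproteinated with acetonitrile, analysed by HPLC-MS/MS. Parameters derived by noncompartmental analysis.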

NCI-H460 = assay: Antitumor activity against human NCI-H460 cells xenografted in gamma-irradiation induced RH-rnu/rnu athymic rat assessed as tumor growth inhibition at 1.0 mg/kg, po administered once daily for 2 weeks and measured on day 14 relative to control; assay type: functional; settings: NCI-H460, light or radiation study, 336 h, read-out: TGI
Procedure, shortened: (§2)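 Rats were γ-irradiated with 7 Gy whole body, and 24 h later received s.c. tumor cells. Fragments (20-30 mg) from ~1,500 mm3 tumors were then implanted s.c. into irradiated athymic rats. Oral dosing at 0.2 or 1 mg/kg or vehicle ran once daily for 2 weeks from day 0. Tumors were measured with calipers twice weekly (length×width²×0.5). TGI% was taken versus vehicle on day 14 (BxPC-3: day 13), with an unpaired t test on RTV.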

LoVo = assay: Antitumor activity against human LoVo cells xenografted in gamma-irradiation induced RH-rnu/rnu athymic rat assessed as tumor growth inhibition at 1.0 mg/kg, po administered once daily for 2 weeks and measured on day 14 relative to control; assay type: functional; settings: light or radiation study, 336 h, read-out: TGI; procedure, shortened: as §2
[2] = biological target: Tyrosine-protein kinase JAK2 (Homo sapiens, UniProt O60674); assay: Inhibition of Jak2 (unknown origin) in presence of ATP
Chain of Tyrosine-protein kinase JAK2 (O60674 whole entry): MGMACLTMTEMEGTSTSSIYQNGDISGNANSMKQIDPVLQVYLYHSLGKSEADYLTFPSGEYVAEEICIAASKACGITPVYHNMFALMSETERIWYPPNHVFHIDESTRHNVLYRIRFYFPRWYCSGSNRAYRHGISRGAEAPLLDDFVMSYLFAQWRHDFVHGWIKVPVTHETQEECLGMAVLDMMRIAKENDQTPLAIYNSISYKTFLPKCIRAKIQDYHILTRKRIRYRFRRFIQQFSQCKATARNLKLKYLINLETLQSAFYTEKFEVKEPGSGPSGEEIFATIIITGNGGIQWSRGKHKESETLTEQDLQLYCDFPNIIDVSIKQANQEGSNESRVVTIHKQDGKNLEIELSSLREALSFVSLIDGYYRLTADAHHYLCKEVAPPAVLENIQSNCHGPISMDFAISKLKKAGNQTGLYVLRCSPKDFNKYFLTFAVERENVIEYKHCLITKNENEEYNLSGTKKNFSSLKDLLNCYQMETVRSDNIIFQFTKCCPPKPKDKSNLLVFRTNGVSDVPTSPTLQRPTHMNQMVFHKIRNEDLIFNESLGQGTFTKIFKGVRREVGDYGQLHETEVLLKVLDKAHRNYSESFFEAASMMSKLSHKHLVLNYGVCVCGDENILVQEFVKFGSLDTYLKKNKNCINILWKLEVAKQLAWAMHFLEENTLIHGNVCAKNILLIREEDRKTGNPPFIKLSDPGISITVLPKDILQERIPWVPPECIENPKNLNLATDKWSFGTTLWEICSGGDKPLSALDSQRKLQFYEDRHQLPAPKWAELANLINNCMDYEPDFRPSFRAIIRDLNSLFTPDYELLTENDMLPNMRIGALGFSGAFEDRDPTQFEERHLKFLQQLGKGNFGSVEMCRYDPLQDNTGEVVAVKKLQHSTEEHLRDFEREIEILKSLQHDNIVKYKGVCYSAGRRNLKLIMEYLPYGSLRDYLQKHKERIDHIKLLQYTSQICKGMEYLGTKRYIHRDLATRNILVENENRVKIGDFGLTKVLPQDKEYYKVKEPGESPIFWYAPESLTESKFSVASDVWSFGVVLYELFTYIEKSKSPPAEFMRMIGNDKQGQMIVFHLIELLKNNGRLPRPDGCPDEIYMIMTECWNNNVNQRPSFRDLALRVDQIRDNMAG

Calu-6 [3] = assay: Antitumor activity against human Calu-6 cells xenografted in gamma-irradiation induced RH-rnu/rnu athymic rat assessed as tumor growth inhibition at 1.0 mg/kg, po administered once daily for 2 weeks and measured on day 14 relative to control; assay type: functional; settings: Calu-6, light or radiation study, 336 h, read-out: TGI; procedure, shortened: as §2
MDA-MB-231 [4] = assay: Antitumor activity against human MDA-MB-231 cells xenografted in gamma-irradiation induced RH-rnu/rnu athymic rat assessed as tumor growth inhibition at 1.0 mg/kg, po administered once daily for 2 weeks and measured on day 14 relative to control; assay type: functional; settings: MDA-MB-231, light or radiation study, 336 h, read-out: TGI; procedure, shortened: as §2
[5] = Cmax in F344/N JcL-rnu athymic rat at 5 mg/kg, po measured upto 72 hrs by HPLC-MS/MS analysis; assay type: ADME, organism-based; settings: in vivo; procedure, shortened: as §1
[6] = Apparent oral clearance in F344/N JcL-rnu athymic rat at 5 mg/kg, po measured upto 72 hrs by HPLC-MS/MS analysis; assay type: ADME, organism-based; settings: in vivo; procedure, shortened: as §1
MDA-MB-231 [7] = assay: Antitumor activity against human MDA-MB-231 cells xenografted in gamma-irradiation induced RH-rnu/rnu athymic rat assessed as tumor growth inhibition at 0.2 mg/kg, po administered once daily for 2 weeks and measured on day 14 relative to control; assay type: functional; settings: MDA-MB-231, light or radiation study, 336 h, read-out: TGI; procedure, shortened: as §2
[8] = biological target: Platelet-derived growth factor receptor beta (Homo sapiens, UniProt P09619); assay: Inhibition of PDGFR-beta (unknown origin) in presence of ATP
Chain of Platelet-derived growth factor receptor beta (P09619 whole entry): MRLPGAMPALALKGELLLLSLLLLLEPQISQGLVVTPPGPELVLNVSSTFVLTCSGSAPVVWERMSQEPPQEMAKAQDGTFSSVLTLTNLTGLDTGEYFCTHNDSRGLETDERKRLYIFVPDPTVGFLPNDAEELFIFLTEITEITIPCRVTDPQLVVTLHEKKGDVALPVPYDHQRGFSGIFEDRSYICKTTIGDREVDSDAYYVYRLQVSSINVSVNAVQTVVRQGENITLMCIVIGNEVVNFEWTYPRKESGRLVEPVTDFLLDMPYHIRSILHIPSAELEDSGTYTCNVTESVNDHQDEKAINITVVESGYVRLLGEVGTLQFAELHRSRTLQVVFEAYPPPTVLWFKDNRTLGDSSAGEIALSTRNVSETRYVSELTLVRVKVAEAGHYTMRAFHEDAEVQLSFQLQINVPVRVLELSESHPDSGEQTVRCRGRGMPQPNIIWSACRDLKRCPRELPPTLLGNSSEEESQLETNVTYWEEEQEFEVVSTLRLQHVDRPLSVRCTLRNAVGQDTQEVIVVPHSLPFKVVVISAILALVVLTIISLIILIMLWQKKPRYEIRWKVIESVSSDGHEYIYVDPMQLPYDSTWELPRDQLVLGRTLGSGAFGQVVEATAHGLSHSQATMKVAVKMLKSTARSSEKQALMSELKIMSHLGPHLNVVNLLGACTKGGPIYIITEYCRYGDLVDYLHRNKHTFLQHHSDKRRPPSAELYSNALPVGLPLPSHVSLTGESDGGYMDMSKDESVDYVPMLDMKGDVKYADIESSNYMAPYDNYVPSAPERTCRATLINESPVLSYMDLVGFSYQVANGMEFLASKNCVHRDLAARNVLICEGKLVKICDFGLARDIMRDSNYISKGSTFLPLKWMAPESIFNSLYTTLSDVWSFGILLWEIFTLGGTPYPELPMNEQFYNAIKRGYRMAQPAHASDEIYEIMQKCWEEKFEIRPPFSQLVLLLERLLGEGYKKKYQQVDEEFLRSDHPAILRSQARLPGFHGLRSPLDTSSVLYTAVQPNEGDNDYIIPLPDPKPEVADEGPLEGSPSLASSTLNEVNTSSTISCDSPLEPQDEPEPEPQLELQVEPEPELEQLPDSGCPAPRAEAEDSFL

Calu-6 [9] = assay: Antitumor activity against human Calu-6 cells xenografted in RH-rnu/rnu athymic rat assessed as larger enclosed median lumen area by the halos in tumor by measuring vessel diameter at 0.2 mg/kg, po administered for 14 days by H33342 dye based fluorescence microscopic analysis; assay type: functional; settings: time 14 day
Procedure, shortened: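 Calu-6 tumor-bearing athymic rats, three per group, received oral drug at 0.2 or 1 mg/kg or vehicle on days 0-13. They were killed 1 min after i.v. H33342 at 20 mg/kg on day 13. 10 µm cryosections were cut from five tumor levels at least 200 µm apart and examined under UV epifluorescence. The major axis of fluorescent halos around vessels was measured by image analysis, with a Mann-Whitney test.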

Calu-6 [10] = assay: Antitumor activity against human Calu-6 cells xenografted in RH-rnu/rnu athymic rat assessed as decrease in capillary permeability in tumor at 0.2 mg/kg, po measured on day 13 by DCE-MRI analysis relative to control; assay type: functional; parameters: scale not given: the % may be the effect or the level left
BXPC-3 [11] = assay: Antitumor activity against human BXPC-3 cells xenografted in gamma-irradiation induced RH-rnu/rnu athymic rat assessed as tumor growth inhibition at 1.0 mg/kg, po administered once daily for 2 weeks and measured on day 13 relative to control; assay type: functional; settings: BXPC-3, light or radiation study, 336 h, read-out: TGI; procedure, shortened: as §2
[12] = Apparent oral volume of distribution in F344/N JcL-rnu athymic rat at 0.2 mg/kg, po measured upto 72 hrs by HPLC-MS/MS analysis; assay type: ADME, organism-based; settings: in vivo; procedure, shortened: as §1
BXPC-3 [13] = assay: Antitumor activity against human BXPC-3 cells xenografted in gamma-irradiation induced RH-rnu/rnu athymic rat assessed as tumor growth inhibition at 0.2 mg/kg, po administered once daily for 2 weeks and measured on day 13 relative to control; assay type: functional; settings: BXPC-3, light or radiation study, 336 h, read-out: TGI; procedure, shortened: as §2
Calu-6 [14] = assay: Antitumor activity against human Calu-6 cells xenografted in RH-rnu/rnu athymic rat assessed as increased pericyte coverage at 1 mg/kg, po administered for 14 days by immunofluorescence staining analysis relative to control; assay type: functional; settings: time 14 day
Procedure, shortened: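 Calu-6 xenografted athymic rats were randomized at 273-275 mm3 and dosed orally for 2 weeks. Paraffin sections were double-stained with anti-CD31 and Cy3-anti-α-smooth muscle actin. Pericyte-associated endothelial cells were counted in six fields per tumor, with six tumors per group and Dunnett's test.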

PC-3 = assay: Antitumor activity against human PC-3 cells xenografted in gamma-irradiation induced RH-rnu/rnu athymic rat assessed as tumor growth inhibition at 0.2 mg/kg, po administered once daily for 2 weeks and measured on day 14 relative to control; assay type: functional; settings: PC-3, light or radiation study, 336 h, read-out: TGI
Calu-6 [15] = assay: Antitumor activity against human Calu-6 cells xenografted in RH-rnu/rnu athymic rat assessed as tumor growth inhibition at 0.2 mg/kg, po administered once daily for 6 to 21 days by DCE-MRI analysis; settings: time 6-21 day
[16] = Average concentration at steady state in F344/N JcL-rnu athymic rat at 0.2 mg/kg/day, po measured upto 72 hrs by HPLC-MS/MS analysis; assay type: ADME, organism-based; settings: in vivo
Procedure, shortened: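 Steady-state serum levels for repeated oral 0.2 mg/kg daily dosing were simulated from single-dose serum data (female F344/N JcL-rnu rats, four per group, tail-vein sampling to 72 h, HPLC-MS/MS, noncompartmental analysis), not measured directly.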

[17] = AUC (0-infinity) in F344/N JcL-rnu athymic rat at 0.2 mg/kg, po measured upto 72 hrs by HPLC-MS/MS analysis; assay type: ADME, organism-based; settings: in vivo
Procedure, shortened: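 Female athymic rats, four per group, given a single oral dose suspended in 0.5% methyl cellulose in water. Tail-vein blood was drawn at set times up to 72 h. Serum was spiked with internal standard, deproteinated with acetonitrile and analysed by HPLC-MS/MS. AUCinf came from noncompartmental analysis.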

CAKI-1 = assay: Antitumor activity against human CAKI-1 cells xenografted in gamma-irradiation induced RH-rnu/rnu athymic rat assessed as tumor growth inhibition at 0.2 mg/kg, po administered once daily for 2 weeks and measured on day 14 relative to control; assay type: functional; settings: CAKI-1, light or radiation study, 336 h, read-out: TGI; procedure, shortened: as §2
HUVEC = assay: Antiproliferative activity against VEGF-induced human HUVEC cells assessed as cell viability incubated for 72 hrs by WST-1 assay

For `COc1cc2nccc(Oc3ccc(NC(=O)Nc4cc(C)on4)c(Cl)c3)c2cc1OC` [TIVOZANIB], the CL/F [1] was 2.07 mL/min/kg, the inhibition in vivo at 1 mg/kg (NCI-H460) was 85.9% and the inhibition in vivo at 1 mg/kg (LoVo) was > 100%. For the same compound, the IC50 [2] was > 1000 nM, the inhibition in vivo at 1 mg/kg (Calu-6 [3]) was 99.2% and the inhibition in vivo at 1 mg/kg (MDA-MB-231 [4]) was > 100%. For the same compound, the Cmax [5] was 2820 ng/mL, the CL/F [6] was 1.88 mL/min/kg and the inhibition in vivo at 0.2 mg/kg (MDA-MB-231 [7]) was 77%. It also gave an IC50 [8] of 49 nM, an Activity (Calu-6 [9]) of 57.9 um and an Activity (Calu-6 [10]) of 45%. It also gave an inhibition in vivo at 1 mg/kg (BXPC-3 [11]) of 93.5%, a Vd/F [12] of 1.4 L/kg and an inhibition in vivo at 0.2 mg/kg (BXPC-3 [13]) of 60.7%. For the same compound, the Activity (Calu-6 [14]) was 50.5%, the inhibition in vivo at 0.2 mg/kg (PC-3) was 73.6% and the Activity (Calu-6 [15]) was “Active”. For the same compound, the “Cave,ss” value [16] was 69.5 ng/mL, the AUC(0-inf) [17] was 1640 ng·h/mL and the inhibition in vivo at 0.2 mg/kg (CAKI-1) was 26.9%. For the same compound, the IC50 (HUVEC) was 0.67 nM.
